Measurements pooled from the literature.
Compare with care: the assays were run in different laboratories.

SMILES | system | conditions | Papp
CC(NC(C)(C)C)C(=O)c1cccc(Cl)c1 (stereo not drawn) | PAMPA-BBB | 1 µM, 18 h | 16 ×10⁻⁶ cm/s
NC(=O)[C@@H]1CC(F)(F)CN1C(=O)c1ccc(N2CC(F)(F)C2)c(OCC2CC2)n1 | PAMPA | – | 5.23 ×10⁻⁶ cm/s
CC[C@H](C)[C@@H]1NC(=O)[C@H](CC(C)C)NC(=O)[C@@H](CC(C)C)NC(=O)[C@H]2CCCN2C(=O)[C@H](Cc2ccc(OC)cc2)NC(=O)[C@@H](CC(C)C)NC1=O | PAMPA | 10 µM, 7 h | 11.9 ×10⁻⁶ cm/s
CN1CCN(C(c2ccc(Cl)cc2)c2ccc(Cl)cc2)CC1 | PAMPA | – | 1020 ×10⁻⁶ cm/s
N#Cc1ccc(COc2cccc(C(=O)Nc3ccc4c(c3)B(O)OC4)c2)cc1 | PAMPA | 200 µM, 5 h, pH 7.4 | 0.076 ×10⁻⁶ cm/s
Cc1nc([C@@](C)(CC2CC2)NC(=O)c2cc(OCC(F)(F)F)c(C3CC3)cn2)no1 | PAMPA | – | 2.44 ×10⁻⁶ cm/s
CC[C@@H](C)[C@@H]1NC(=O)[C@@H](Cc2ccc(OC)cc2)NC(=O)CN(C)C(=O)[C@H]([C@H](C)CC)NC(=O)[C@@H](Cc2ccc(OC)cc2)NC(=O)CN(C)C1=O | PAMPA | – | 29 ×10⁻⁶ cm/s
O=S(=O)(Nc1ccc2c(c1)B(O)OC2)c1ccc(Cl)cc1 | PAMPA | 200 µM, 5 h, pH 7.4 | 1.7 ×10⁻⁶ cm/s
CC(C)[C@H]1C(=O)N[C@@H](CCCN=C(N)N)C(=O)NCC(=O)N[C@@H](CC(=O)O)C(=O)N[C@H](Cc2ccccc2)C(=O)N1C | Caco-2 | – | ~0.1 ×10⁻⁶ cm/s
O=C1NC(=O)C(c2ccccc2)(c2ccccc2)N1 | PAMPA | 200 µM, 5 h, pH 7.4 | 6.1 ×10⁻⁶ cm/s
COCCOCCOCCOCCOc1c(OC)cc2cc(C(=O)N3C[C@@H](CCl)c4c3cc(O)c3[nH]c(C(=O)OC)cc43)[nH]c2c1OC | PAMPA | 1 µM, 5 h, pH 7.4 | 10 ×10⁻⁶ cm/s
O=C(Nc1ccc2c(c1)B(O)OC2)c1ccccc1OCc1ccccc1 | PAMPA | 200 µM, 5 h, pH 7.4 | 1.2 ×10⁻⁶ cm/s
COCCOCCOc1c(OC)cc2cc(C(=O)N3C[C@@H](CCl)c4c3cc(O)c3[nH]c(C(=O)OC)cc43)[nH]c2c1OC | PAMPA | 1 µM, 5 h, pH 7.4 | 3.6 ×10⁻⁶ cm/s
O=C(Nc1ccc2c(c1)B(O)OC2)c1cccc(OCc2c(Cl)cccc2Cl)c1 | PAMPA | 200 µM, 5 h, pH 7.4 | 0.91 ×10⁻⁶ cm/s
COc1ccc(C[C@@H]2NC(=O)[C@@H](CC(C)C)NC(=O)[C@H](CCSC)NC(=O)[C@H](CC(C)C)NC(=O)[C@@H](CC(C)C)NC(=O)[C@H]3CCCN3C2=O)cc1 | PAMPA | 10 µM, 7 h | 13 ×10⁻⁶ cm/s
